Rows were chosen to be rich in hits. Some 2.6% of all compounds tested hit in one or more screens of this group.
iPSC survival up – enhancers of single-cell hiPSC survival, primary screen, ATPlite luminescence. 100% = ROCK inhibitor wells, 0% = DMSO. survival enhancement, % at 20 µM. actives 0.044% (n = 360,000). AID 602274, 2012; in the data active = survival enhancement above about 18%;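 note: cells exposed to compounds for 16 hours before the ATP read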
MC4R barr agon – MC4R agonists recruiting beta-arrestin, primary screen, cell-based, luminescence, agonist arm of biased-ligand search | actives 0.98% (n = 360,000) | Melanocortin receptor 4 (Homo sapiens), P32245 | U2OS MC4R beta-arrestin complementation; percent of melanotan II response, DMSO zero | activation, % at 8.9 µM;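 active = activation above a per-plate cutoff, the mean activation of sample wells on that plate plus 3 SD, cut at about 8% in these data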
Exocytosis inh – LAMP-1 surface exposure blockers, TALL-104 cells – cell-based, flow cytometry, MLPCN library, primary screen | TALL-104 LAMP-1 surface exposure; cells stimulated with thapsigargin and PMA | inhibition, % at 10 µM | actives 0.66% (n = 360,000) | AID 651702, 2012;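 active = inhibition above about 55%, limit read from the data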
MC4R antag cAMP – MC4R antagonists of cAMP signaling, primary screen, cell-based, TR-FRET, antagonist arm of biased-ligand search; Melanocortin receptor 4 (Homo sapiens), P32245; actives 0.48% (n = 360,000); MC4R-expressing cells, MTII-stimulated cAMP, LANCE TR-FRET; inhibition, % at 6.5 µM; AID 540295, 2011;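 active = inhibition above its plate's cutoff, the mean of tested wells on that plate plus 3 SD, cut at about 29% in these data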;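 note: 0% = Melanotan II alone and 100% = Melanotan II plus saturating MCL0020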
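Material: human MC4R-expressing U2OS cells. Probe or stimulus: Melanotan II challenge. Dosing: 6.5 µM single dose. Times: 30-min compound, 1-h challenge, 1-h detection, room temperature. Technique: TR-FRET with Eu-cAMP and labeled anti-cAMP, 671 nm. Replication: singlicate.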
ABCB6 inh 2 – ABCB6 transporter inhibitors, primary screen, K562-ABCB6 cells, flow cytometry, MLPCN library | K562-ABCB6 porphyrin accumulation, 1 h; stronger effect = lower value | ATP-binding cassette sub-family B member 6 (Homo sapiens), Q9NP58 | actives 0.19% (n = 360,000) | AID 602162, 2011 | fluorescence ratio to DMSO, % at 10 µM;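 active = fluorescence ratio to DMSO below 75%, the collection mean minus 3 SD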;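 note: signal is porphyrin accumulated inside mitochondria; 100% equals median channel fluorescence of DMSO control wells; lower ratio means ABCB6 inhibition with less porphyrin fluorescence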
TbMetRS inhib – T. brucei MetRS inhibitors, primary screen, biochemical, luminescence; methionyl-tRNA synthetase (Trypanosoma brucei brucei); purified T. brucei MetRS, ATP depletion, Kinase-Glo luminescence; inhibition, % at 11.9 µM; actives 0.4% (n = 360,000); AID 624268, 2012;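 active = inhibition above a per-plate cutoff of the control wells' mean inhibition plus 3 SD, cut at about 5.5% in these data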;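 note: 0% = DMSO wells median and 100% = median of wells with control inhibitor compound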
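Test system: purified T. brucei MetRS enzyme. Also added: ATP, methionine and E. coli bulk tRNA substrates. Compound: 11.9 µM single point. Schedule: 15 min enzyme-compound preincubation, 2 h reaction, 10 min detection, 25 °C. Signal: luciferase luminescence of residual ATP, Kinase-Glo. Evaluation: percent inhibition versus plate control medians. Controls: DMSO wells, low control.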
MC4R barr conf – MC4R beta-arrestin agonists, retest, confirmation, cell-based, luminescence, U2OS; shares compounds with MC4R barr agon; U2OS MC4R beta-arrestin recruitment; scaled DMSO 0%, Melanotan II 100%; activation, % at 8.9 µM; actives 31% (n = 2,400); AID 602192, 2012;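 active = mean activation across replicates above the hit cutoff set in the earlier primary screen, cut at about 8% in these data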
MOR-DOR barr ag – agonists of MOR-DOR heterodimerization, counter-screen for MC4R biased agonist project, cell-based, luminescence. shares compounds with MC4R barr agon. U2OS PathHunter beta-arrestin, beta-gal luminescence; percent of deltorphin B response, DMSO zero. activation, % at 9.2 µM. actives 5.8% (n = 2,400);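 active = mean activation across replicates exceeds the hit threshold derived in the earlier primary screen, cut at about 18% in these data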;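 note: 100% = deltorphin B at 0.9 µM final and 0% = DMSO alone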
Target sequence (P35372 whole entry, looked up): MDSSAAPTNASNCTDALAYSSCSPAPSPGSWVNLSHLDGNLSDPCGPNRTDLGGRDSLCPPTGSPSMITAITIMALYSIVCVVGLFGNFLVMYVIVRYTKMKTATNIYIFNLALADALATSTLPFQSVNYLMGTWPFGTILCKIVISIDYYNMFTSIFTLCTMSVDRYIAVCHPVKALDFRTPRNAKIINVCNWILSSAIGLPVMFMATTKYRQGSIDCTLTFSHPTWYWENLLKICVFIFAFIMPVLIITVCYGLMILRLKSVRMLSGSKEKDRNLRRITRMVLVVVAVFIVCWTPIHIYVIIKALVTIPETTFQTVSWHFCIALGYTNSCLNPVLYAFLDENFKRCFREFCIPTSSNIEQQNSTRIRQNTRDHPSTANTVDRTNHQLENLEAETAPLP
Target sequence (P41143 whole entry, looked up): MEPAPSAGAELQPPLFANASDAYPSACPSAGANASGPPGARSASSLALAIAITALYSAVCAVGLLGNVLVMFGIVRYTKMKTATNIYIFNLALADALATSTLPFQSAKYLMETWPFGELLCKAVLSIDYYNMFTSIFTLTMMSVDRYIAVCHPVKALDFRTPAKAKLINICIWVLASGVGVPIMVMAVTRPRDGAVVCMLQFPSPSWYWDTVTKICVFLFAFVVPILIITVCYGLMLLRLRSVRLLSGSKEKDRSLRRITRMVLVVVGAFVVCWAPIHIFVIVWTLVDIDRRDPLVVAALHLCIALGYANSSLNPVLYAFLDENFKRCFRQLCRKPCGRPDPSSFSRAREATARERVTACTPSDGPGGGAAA
* hit, by the source's call; . = no result given; ! = not active in a repeat.

SMILES	iPSC survival up	MC4R barr agon	Exocytosis inh	MC4R antag cAMP	ABCB6 inh 2	TbMetRS inhib	MC4R barr conf	MOR-DOR barr ag
CCN(CC(=O)NCc1ccc(Cl)cc1)C(=O)COc1cccc(C(F)(F)F)c1	-0.6	-0.4	4.2	-5.4	97.0	-0.6	.	.
COC(=O)C[C@H]1C=C[C@@H](NC(=O)Nc2c(C)noc2C)[C@@H](CO)O1	.	.	11.1	.	.	-0.1	.	.
O=C(/C=C/c1cc2ccccc2o1)c1ccccc1O	-0.6	14.7*	-0.4	19.6	98.0	0.0	1.5	2.8
CNC(=O)/C(C#N)=C/c1ccc(-c2ccc(Cl)cc2)o1	-1.5	14.3*	-0.7	5.5	100.0	0.1	41.2*	12.8
Clc1ccc(CNCc2cccs2)c(Cl)c1	0.5	11.1*	-2.7	14.3	98.0	0.7	1.8	4.1
CN1N=C(C(=O)N2CCc3c([nH]c4ccccc34)C2c2c(F)cccc2Cl)CCC1=O (centres undefined)	-0.7	-1.7	-0.4	7.4	96.0	-0.7	.	.
COc1cc2c(cc1OC)C(c1ccc(-c3ccccc3Cl)o1)=NCC2	-1.1	3.9	38.3	-15.8	100.0	-0.4	.	.
CN(C)S(=O)(=O)c1ccc(Nc2nc(C3CC3)nc3c2nnn3Cc2ccccc2Cl)cc1	-1.3	0.1	0.7	5.8	90.0	-0.7	.	.
CCOc1cccc(C(=O)Nc2ccc(NC(=O)c3cc4ccccc4o3)c(OC)c2)c1	0.1	11.5*	-6.2	2.2	97.0	-0.8	34.4*	30.4*
Cc1nc(Nc2ccc(F)cc2)nc(Nc2ccc(F)cc2)c1[N+](=O)[O-]	0.4	13.2*	-8.3	10.1	97.0	-0.6	5.5	3.2
C=CCn1c(O)c(C2=c3ccccc3=NC2=O)s/c1=N/c1nccs1	-2.9	10.4*	5.5	-4.2	102.0	-0.4	-0.4	3.9
CC(C)=C[C@H]1C[C@H](C)[C@H]2CC[C@H](C)c3c(O)c(O[C@H]4OC[C@H](O)[C@@H](O)[C@@H]4O)c(C)c1c32	-0.2	12.4*	-6.0	-4.6	100.0	-1.5	3.8	1.8
CCN1CCN(Cc2ccc(NC(=O)c3cc(NC(=O)c4cc5cccc(OC)c5o4)cc(OC)c3)cc2C(F)(F)F)CC1	-3.8	28.6*!	41.8	-0.3	100.0	-1.5	37.0*	7.3
O=C(Nc1cnn(C23CC4CC(CC(C4)C2)C3)c1)c1cc(-c2ccccc2)on1	-1.8	11.8*	7.4	0.3	96.0	-0.6	0.3	1.9
CC(C)c1nc(N2CCN(C(=O)c3ccco3)CC2)c(C#N)c2c1COC(C)(C)C2	-0.1	0.3	15.8	-4.2	92.0	0.1	.	.
COC(=O)c1sc(NC(=O)c2ccncc2)nc1C	-0.8	-1.3	0.4	0.3	100.0	-0.2	.	.
O=C(NN=Cc1cc(Cl)ccc1[N+](=O)[O-])c1cccc2ccccc12	3.1	10.6*	-18.4	-1.0	107.0	-0.3	4.4	8.7
Cc1nnn(-c2nonc2N)c1C(=O)N/N=C/c1ccccc1O	-1.2	10.2*	1.9	7.3	100.0	-0.7	0.8	3.8
Cn1sc2ccccc2c1=O	-1.7	-1.1	19.3	-5.1	99.0	-0.7	.	.
COc1ccccc1C(=O)NNC(=O)CCCN1C(=O)/C(=C/c2cccs2)SC1=S	-1.6	22.9*	1.6	0.3	104.0	-0.6	6.7	4.3
C=CC[C@H](CC(=O)N[C@H](CO)Cc1ccccc1)C(=O)N[C@H](COC(=O)[C@H](CC=C)CC(=O)OC(C)(C)C)Cc1c[nH]c2ccccc12	-1.7	21.6*	1.4	8.4	92.0	0.1	0.6	2.7
CCOc1ccc(-n2nc3c(=O)[nH]nc(C)c3c2C)cc1	-1.5	-1.6	-2.1	4.0	100.0	0.0	.	.
CCNc1ccc(C(=O)OCC(=O)NC(=O)NCC(C)C)cc1[N+](=O)[O-]	-0.1	-3.2	2.9	9.8	97.0	0.2	.	.
O=C(c1ccoc1)N1CCN(c2cc(-c3ccccc3)nc3cc(-c4ccccc4)nn23)CC1	0.6	1.5	8.6	17.3	95.0	-1.4	.	.
COc1nc(-c2ccccc2)c2cc(C)ccc2n1	-0.4	-0.9	-8.8	6.0	100.0	1.2	.	.
SMILES	iPSC survival up	MC4R barr agon	Exocytosis inh	MC4R antag cAMP	ABCB6 inh 2	TbMetRS inhib	MC4R barr conf	MOR-DOR barr ag
O=C1Nc2ccccc2/C1=C/c1cnc(-c2ccccc2)[nH]1	-0.8	20.4*	4.8	-3.8	97.0	-0.1	24.9*	3.5
CCOC(=O)[C@]12CCCC=C1N(CCC1=CCCCC1)C(=O)[C@H](CC(=O)NCc1cccc(C(F)(F)F)c1)C2	.	.	-7.8	.	.	1.0	.	.
CN(CC(=O)NCc1ccco1)C(=O)C1CC(=O)N(c2ccc3c(c2)OCCO3)C1 (centres undefined)	-0.4	0.2	-2.6	5.4	103.0	-0.4	.	.
CC(C)COc1ccc(C(=O)Nc2ccc(NC(=O)c3ccco3)c(Cl)c2)cc1	-2.9	40.4*	2.1	3.4	88.0	-0.2	23.6*	28.0*
Cc1ccc(C(=O)Nc2cccc(C(F)(F)F)c2)cc1NC(=O)c1nccnc1N	2.0	16.8*	-1.0	-18.1	96.0	0.0	7.8	44.4*!
CC(=O)Nc1ccc(N(C(=O)Cc2c[nH]c3ccccc23)C(C(=O)NC2CCCCC2)c2ccco2)cc1 (centres undefined)	-0.4	-1.9	-1.7	5.0	102.0	0.2	.	.
Cc1cccc(N2CCN(C3=NC(=O)/C(=C\c4cn[nH]c4-c4ccccc4)S3)CC2)c1	2.3	16.4*	0.5	8.6	97.0	0.4	5.7	5.7
CC(=O)Nc1cc(-c2cccnc2)cn2c(-c3ccc(F)cc3)cnc12	1.6	41.9*	-8.6	12.3	87.0	-0.4	43.7*	0.5
O=C1c2cccc3c([N+](=O)[O-])ccc(c23)C(=O)N1c1ccccn1	-1.6	-2.4	29.0	-5.3	226.0	-0.3	.	.
O=c1c(Cl)c(Cl)cnn1Cc1nnc(-c2ccc(Cl)cc2)o1	13.1	-2.1	45.4	23.3	98.0	0.6	.	.

Compound activity deposited in PubChem BioAssay by several laboratories.
